According to paper PMC9979192 (Acta Pharmaceutica Sinica. B, 2022):
Where two headings read alike, the source gives them in different places.

Experiments:
[1] = tested on: mouse primary hepatocytes; test: In vitro de novo lipogenesis in primary hepatocytes; format: cell-based; details: 24 h treatment; compared with BA
In short: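 Hepatocytes came from 8–12-week male C57BL/6J mice by Percoll purification and were kept in Hepato ZYME-SFM with 2 mmol/L l-glutamine and antibiotics at 6 × 10^5 cells/well. Treated either 24 h with 0.1 μCi/well [1,2-14C]-acetate during the last 4 h, or 4 h with the label present. 14C in fatty acids and cholesterol was extracted and scintillation-counted, then normalized to DMSO; n = 3–4.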

[2] = tested on: primary mouse hepatocytes; test: Glucose output; format: cell-based; details: 6 h, pyruvate 2 mmol/L and lactate 20 mmol/L; compared to BA
In short: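 Primary hepatocytes from male C57BL/6J mice were treated with the test compound for 6 h in gluconeogenic medium with pyruvate (2 mmol/L) and lactate (20 mmol/L), with or without 4.0 mmol/L l-glutamine. Glucose output into the medium was measured and normalized to the DMSO group; n = 4.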

[3] = monkey plasma; ref a previous study; cited from earlier work
primary hepatocytes = test: In vitro cholesterol efflux and Abcg5/8 expression; format: cell-based, mouse; details: 3H-cholesterol, 12 h; BA 50 μmol/L
In short: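 For Abcg5/Abcg8 mRNA, primary mouse hepatocytes were treated 24 h with 50 μmol/L test compound plus 15 μg/mL cholesterol in 420 μg/mL M-β-CD. For efflux, cells were loaded 12 h with 0.5 μCi/mL 3H-cholesterol plus cholesterol, washed, then given 12.5–50 μmol/L compound with 15 μg/mL cholesterol in serum-free medium for 12 h at 37 °C. 3H in medium and NaOH lysate was counted; T0901317 (1 μmol/L) served as positive control.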

[4] = tested on: hypercholesterolemia patients; details: at 12 weeks, with maximally tolerated statin therapy; cited from earlier work
golden hamsters = test: HFHC diet-induced hyperlipidemia in golden hamsters; format: in vivo, golden hamster; details: 2 weeks; 326E 15 and 30 mg/kg, BA 30 mg/kg; vs vehicle
HCD mice = test: In vivo cholesterol efflux in HCD mice; design: species or system C57BL/6J mice; details: oral 30 mg/kg for 7 days
ApoE-/- mice = test: Western diet-induced atherosclerosis in ApoE-/- mice; format: in vivo, mouse; details: 24 weeks once daily oral
In short: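 Male ApoE−/− mice were started at 6–8 weeks on a high-fat, high-cholesterol diet for 23–24 weeks, with oral compound dosing. Whole aortas were stained with Sudan IV for plaque, and plasma hsCRP was measured. For hepatic cholesterol, liver lipid residue was resuspended in ethanol with 1% Triton X-100 and assayed with commercial kits.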

[5] = rat plasma; ref a previous study; cited from earlier work
[6] = human plasma; ref a previous study; cited from earlier work
[7] = mouse plasma; ref a previous study; cited from earlier work
rhesus monkeys = test: Rhesus monkeys with spontaneous hyperlipidemia, efficacy and safety; format: in vivo, rhesus monkey; details: 2 weeks; 326E 20 mg/kg, atorvastatin 2.4 mg/kg

Compound: CC(C)(CCCCC=CCCCCCC(C)(C)C(=O)O)C(=O)O [326F]
- incorporation of [1,2-14C]-acetate into fatty acids and cholesterol [1]: dose-dependent lipogenesis inhibition
- cumulative glucose production [2]: reduced with a greater tendency

Compound: CC(C)(CCCCCC(O)CCCCCC(C)(C)C(=O)O)C(=O)O [BA, Bempedoic acid]
- in vitro plasma protein-binding rate [3]: 95%–98
- cholesterol efflux into the cell culture medium (primary hepatocytes): markedly promoted cholesterol efflux
- placebo-adjusted decrease from baseline in LDL-C [4]: 16.5%
- body weight (golden hamsters): significantly decreased
- hepatic cholesterol content (HCD mice): significantly reduced hepatic cholesterol content
- hepatic cholesterol content reduced compared to vehicle (ApoE-/- mice): 37%
- aortic plaques reduced (ApoE-/- mice; 326E 15, 30, 60 mg/kg, BA 30 mg/kg): 33.4%
- in vitro plasma protein-binding rate [5]: 95%–98
- in vitro plasma protein-binding rate [6]: 95%–98
- in vitro plasma protein-binding rate [7]: 95%–98

Compound: CC(C)c1c(C(=O)Nc2ccccc2)c(-c2ccccc2)c(-c2ccc(F)cc2)n1CC[C@@H](O)C[C@@H](O)CC(=O)O [atorvastatin, Atorvastatin]
- body weight during treatment (rhesus monkeys): unchanged
